Measurements from ChEMBL document CHEMBL3272198, “Preparation and in vitro antifungal activities of some quinolizidine derived hemiaminals and beta-tert-amino sulfides” (1976).
The source made the active and inactive calls. No cut-off for these calls is given here.

Legend:
Assay type in all cases: functional
[1] = system: Blastomyces dermatitidis; assay: Antifungal activity against Blastomyces dermatitidis Gilchrist & Stokes isolate 1107 at 10 ug/ml after 2 weeks (reference value: 35 mm); details: Gilchrist & Stokes isolate 1107, 336 h, read-out: DIZ
Method in brief: (§1)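 Mycelial phase grown on Sabouraud dextrose agar at 25°C. Agar pH was set to 6 before the test solution was added and was 5.0-5.5 after. Test solutions contained HOAc and Me2SO, and solvent and blank controls were included. Each quadrant was center-inoculated with a 2 × 2 mm piece of a 2-week-old mycelial culture. Colony diameter was measured weekly for 3 weeks and reported as total increments (mm). Duplicates were run.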

[2] = system: Blastomyces dermatitidis; assay: Antifungal activity against Blastomyces dermatitidis Gilchrist & Stokes isolate 1107 at 80 ug/ml after 3 weeks (reference value: 40 mm); details: Gilchrist & Stokes isolate 1107, 504 h, read-out: DIZ; method in brief: as §1
[3] = system: Blastomyces dermatitidis; assay: Antifungal activity against Blastomyces dermatitidis Gilchrist & Stokes isolate 1107 at 60 ug/ml after 3 weeks (reference value: 40 mm); details: Gilchrist & Stokes isolate 1107, 504 h, read-out: DIZ; method in brief: as §1
[4] = system: Blastomyces dermatitidis; assay: Antifungal activity against Blastomyces dermatitidis Gilchrist & Stokes isolate 1107 at 10 ug/ml after 3 weeks (reference value: 40 mm); details: Gilchrist & Stokes isolate 1107, 504 h, read-out: DIZ; method in brief: as §1
[5] = system: Histoplasma capsulatum; assay: Antifungal activity against Histoplasma capsulatum Darling isolate 1106 at 100 ug/ml after 1 week (reference value: 14 mm)
[6] = system: Histoplasma capsulatum; assay: Antifungal activity against Histoplasma capsulatum Darling isolate 1106 at 80 ug/ml after 1 week (reference value: 14 mm)
[7] = system: Histoplasma capsulatum; assay: Antifungal activity against Histoplasma capsulatum Darling isolate 1106 at 40 ug/ml after 1 week (reference value: 14 mm)
[8] = system: Histoplasma capsulatum; assay: Antifungal activity against Histoplasma capsulatum Darling isolate 1106 at 20 ug/ml after 1 week (reference value: 14 mm); details: Darling isolate 1106, 168 h, read-out: DIZ
[9] = system: Histoplasma capsulatum; assay: Antifungal activity against Histoplasma capsulatum Darling isolate 1106 at 10 ug/ml after 1 week (reference value: 14 mm); details: Darling isolate 1106, 168 h, read-out: DIZ
[10] = system: Histoplasma capsulatum; assay: Antifungal activity against Histoplasma capsulatum Darling isolate 1106 at 100 ug/ml after 2 weeks (reference value: 25 mm)
[11] = system: Histoplasma capsulatum; assay: Antifungal activity against Histoplasma capsulatum Darling isolate 1106 at 40 ug/ml after 2 weeks (reference value: 25 mm)
[12] = system: Histoplasma capsulatum; assay: Antifungal activity against Histoplasma capsulatum Darling isolate 1106 at 20 ug/ml after 2 weeks (reference value: 25 mm); details: Darling isolate 1106, 336 h, read-out: DIZ
[13] = system: Histoplasma capsulatum; assay: Antifungal activity against Histoplasma capsulatum Darling isolate 1106 at 100 ug/ml after 3 weeks (reference value: 31 mm)
[14] = system: Histoplasma capsulatum; assay: Antifungal activity against Histoplasma capsulatum Darling isolate 1106 at 60 ug/ml after 3 weeks (reference value: 31 mm)
[15] = system: Histoplasma capsulatum; assay: Antifungal activity against Histoplasma capsulatum Darling isolate 1106 at 40 ug/ml after 3 weeks (reference value: 31 mm); details: Darling isolate 1106, 504 h, read-out: DIZ
[16] = system: Histoplasma capsulatum; assay: Antifungal activity against Histoplasma capsulatum Darling isolate 1106 at 10 ug/ml after 3 weeks (reference value: 31 mm); details: Darling isolate 1106, 504 h, read-out: DIZ
[17] = system: Blastomyces dermatitidis; assay: Antifungal activity against Blastomyces dermatitidis Gilchrist & Stokes isolate 1099 at 80 ug/ml after 1 week (reference value: 14 mm)
[18] = system: Blastomyces dermatitidis; assay: Antifungal activity against Blastomyces dermatitidis Gilchrist & Stokes isolate 1099 at 60 ug/ml after 1 week (reference value: 14 mm)
[19] = system: Blastomyces dermatitidis; assay: Antifungal activity against Blastomyces dermatitidis Gilchrist & Stokes isolate 1099 at 40 ug/ml after 1 week (reference value: 14 mm)
[20] = system: Blastomyces dermatitidis; assay: Antifungal activity against Blastomyces dermatitidis Gilchrist & Stokes isolate 1099 at 10 ug/ml after 1 week (reference value: 14 mm); details: Gilchrist & Stokes isolate 1099, 168 h, read-out: DIZ; method in brief: as §1
[21] = system: Blastomyces dermatitidis; assay: Antifungal activity against Blastomyces dermatitidis Gilchrist & Stokes isolate 1099 at 80 ug/ml after 2 weeks (reference value: 27 mm)
[22] = system: Blastomyces dermatitidis; assay: Antifungal activity against Blastomyces dermatitidis Gilchrist & Stokes isolate 1099 at 60 ug/ml after 2 weeks (reference value: 27 mm); details: Gilchrist & Stokes isolate 1099, 336 h, read-out: DIZ; method in brief: as §1
[23] = system: Blastomyces dermatitidis; assay: Antifungal activity against Blastomyces dermatitidis Gilchrist & Stokes isolate 1099 at 40 ug/ml after 2 weeks (reference value: 27 mm); details: Gilchrist & Stokes isolate 1099, 336 h, read-out: DIZ; method in brief: as §1
[24] = system: Blastomyces dermatitidis; assay: Antifungal activity against Blastomyces dermatitidis Gilchrist & Stokes isolate 1099 at 10 ug/ml after 2 weeks (reference value: 27 mm); details: Gilchrist & Stokes isolate 1099, 336 h, read-out: DIZ; method in brief: as §1
[25] = system: Blastomyces dermatitidis; assay: Antifungal activity against Blastomyces dermatitidis Gilchrist & Stokes isolate 1099 at 100 ug/ml after 3 weeks (reference value: 34 mm); method in brief: as §1
[26] = system: Blastomyces dermatitidis; assay: Antifungal activity against Blastomyces dermatitidis Gilchrist & Stokes isolate 1107 at 100 ug/ml after 1 week (reference value: 20 mm)
[27] = system: Blastomyces dermatitidis; assay: Antifungal activity against Blastomyces dermatitidis Gilchrist & Stokes isolate 1107 at 60 ug/ml after 1 week (reference value: 20 mm)
[28] = system: Blastomyces dermatitidis; assay: Antifungal activity against Blastomyces dermatitidis Gilchrist & Stokes isolate 1107 at 40 ug/ml after 1 week (reference value: 20 mm)
[29] = system: Blastomyces dermatitidis; assay: Antifungal activity against Blastomyces dermatitidis Gilchrist & Stokes isolate 1107 at 10 ug/ml after 1 week (reference value: 20 mm); details: Gilchrist & Stokes isolate 1107, 168 h, read-out: DIZ; method in brief: as §1
[30] = system: Blastomyces dermatitidis; assay: Antifungal activity against Blastomyces dermatitidis Gilchrist & Stokes isolate 1107 at 100 ug/ml after 2 weeks (reference value: 35 mm); method in brief: as §1
[31] = system: Blastomyces dermatitidis; assay: Antifungal activity against Blastomyces dermatitidis Gilchrist & Stokes isolate 1107 at 40 ug/ml after 2 weeks (reference value: 35 mm); details: Gilchrist & Stokes isolate 1107, 336 h, read-out: DIZ; method in brief: as §1
[32] = system: Histoplasma capsulatum; assay: Antifungal activity against Histoplasma capsulatum Darling isolate 1098 at 100 ug/ml after 1 week (reference value: 12 mm)
[33] = system: Histoplasma capsulatum; assay: Antifungal activity against Histoplasma capsulatum Darling isolate 1098 at 80 ug/ml after 1 week (reference value: 12 mm)
[34] = system: Histoplasma capsulatum; assay: Antifungal activity against Histoplasma capsulatum Darling isolate 1098 at 60 ug/ml after 1 week (reference value: 12 mm)
[35] = system: Histoplasma capsulatum; assay: Antifungal activity against Histoplasma capsulatum Darling isolate 1098 at 20 ug/ml after 1 week (reference value: 12 mm); details: Darling isolate 1098, 168 h, read-out: DIZ
[36] = system: Histoplasma capsulatum; assay: Antifungal activity against Histoplasma capsulatum Darling isolate 1098 at 100 ug/ml after 2 weeks (reference value: 21 mm)
[37] = system: Histoplasma capsulatum; assay: Antifungal activity against Histoplasma capsulatum Darling isolate 1098 at 80 ug/ml after 2 weeks (reference value: 21 mm)
[38] = system: Histoplasma capsulatum; assay: Antifungal activity against Histoplasma capsulatum Darling isolate 1098 at 40 ug/ml after 2 weeks (reference value: 21 mm); details: Darling isolate 1098, 336 h, read-out: DIZ
[39] = system: Histoplasma capsulatum; assay: Antifungal activity against Histoplasma capsulatum Darling isolate 1098 at 10 ug/ml after 2 weeks (reference value: 21 mm); details: Darling isolate 1098, 336 h, read-out: DIZ
[40] = system: Histoplasma capsulatum; assay: Antifungal activity against Histoplasma capsulatum Darling isolate 1098 at 80 ug/ml after 3 weeks (reference value: 28 mm)

`C[C@@H]1CC[C@@H](c2ccoc2)N2C(O)[C@@](C)(Sc3ccccc3)CC[C@@H]12` (stereo not given in full) gave a zone of inhibition at 10 µg/mL [1] of 26 mm, a zone of inhibition at 80 µg/mL [2] of 7 mm and a zone of inhibition at 60 µg/mL [3] of 14 mm. The zone of inhibition at 10 µg/mL [4] was 32 mm, the Activity [5] was “Active” and the Activity [6] was “Active”. For the same molecule, the Activity [7] was “inactive”, the zone of inhibition at 20 µg/mL [8] was 6 mm and the zone of inhibition at 10 µg/mL [9] was 9 mm. For the same molecule, the Activity [10] was “Active”, the Activity [11] was “inactive” and the zone of inhibition at 20 µg/mL [12] was 11 mm. For the same molecule, the Activity [13] was “Active”, the Activity [14] was “Active” and the zone of inhibition at 40 µg/mL [15] was 5 mm. The zone of inhibition at 10 µg/mL [16] was 25 mm, the Activity [17] was “Active” and the Activity [18] was “Active”. The Activity [19] was “inactive”, the zone of inhibition at 10 µg/mL [20] was 12 mm and the Activity [21] was “Active”. For the same molecule, the zone of inhibition at 60 µg/mL [22] was 6 mm, the zone of inhibition at 40 µg/mL [23] was 10 mm and the zone of inhibition at 10 µg/mL [24] was 20 mm. The Activity [25] was “Active”, the Activity [26] was “Active” and the Activity [27] was “Active”. The Activity [28] was “inactive”, the zone of inhibition at 10 µg/mL [29] was 13 mm and the Activity [30] was “Active”. The zone of inhibition at 40 µg/mL [31] was 15 mm, the Activity [32] was “Active” and the Activity [33] was “Active”. The Activity [34] was “Active”, the zone of inhibition at 20 µg/mL [35] was 8 mm and the Activity [36] was “Active”. The Activity [37] was “Active”, the zone of inhibition at 40 µg/mL [38] was 9 mm and the zone of inhibition at 10 µg/mL [39] was 19 mm. The Activity [40] was “Active”.
